# ChEMBL document CHEMBL2146367, “Novel fluorescent ceramide derivatives for probing ceramidase substrate specificity” (Bioorg Med Chem, 2012)
# B1: Neutral ceramidase (Homo sapiens), Q9NR71 (protein)
# chain: MAKRTFSNLETFLIFLLVMMSAITVALLSLLFITSGTIENHKDLGGHFFSTTQSPPATQGSTAAQRSTATQHSTATQSSTATQTSPVPLTPESPLFQNFSGYHIGVGRADCTGQVADINLMGYGKSGQNAQGILTRLYSRAFIMAEPDGSNRTVFVSIDIGMVSQRLRLEVLNRLQSKYGSLYRRDNVILSGTHTHSGPAGYFQYTVFVIASEGFSNQTFQHMVTGILKSIDIAHTNMKPGKIFINKGNVDGVQINRSPYSYLQNPQSERARYSSNTDKEMIVLKMVDLNGDDLGLISWFAIHPVSMNNSNHLVNSDNVGYASYLLEQEKNKGYLPGQGPFVAAFASSNLGDVSPNILGPRCINTGESCDNANSTCPIGGPSMCIAKGPGQDMFDSTQIIGRAMYQRAKELYASASQEVTGPLASAHQWVDMTDVTVWLNSTHASKTCKPALGYSFAAGTIDGVGGLNFTQGKTEGDPFWDTIRDQILGKPSEEIKECHKPKPILLHTGELSKPHPWHPDIVDVQIITLGSLAITAIPGEFTTMSGRRLREAVQAEFASHGMQNMTVVISGLCNVYTHYITTYEEYQAQRYEAASTIYGPHTLSAYIQLFRNLAKAIATDTVANLSRGPEPPFFKQLIVPLIPSIVDRAPKGRTFGDVLQPAKPEYRVGEVAEVIFVGANPKNSVQNQTHQTFLTVEKYEATSTSWQIVCNDASWETRFYWHKGLLGLSNATVEWHIPDTAQPGIYRIRYFGHNRKQDILKPAVILSFEGTSPAFEVVTI
# B2: Acid ceramidase (Homo sapiens), Q13510 (protein)
# chain: MPGRSCVALVLLAAAVSCAVAQHAPPWTEDCRKSTYPPSGPTYRGAVPWYTINLDLPPYKRWHELMLDKAPVLKVIVNSLKNMINTFVPSGKIMQVVDEKLPGLLGNFPGPFEEEMKGIAAVTDIPLGEIISFNIFYELFTICTSIVAEDKKGHLIHGRNMDFGVFLGWNINNDTWVITEQLKPLTVNLDFQRNNKTVFKASSFAGYVGMLTGFKPGLFSLTLNERFSINGGYLGILEWILGKKDVMWIGFLTRTVLENSTSYEEAKNLLTKTKILAPAYFILGGNQSGEGCVITRDRKESLDVYELDAKQGRWYVVQTNYDRWKHPFFLDDRRTPAKMCLNRTSQENISFETMYDVLSTKPVLNKLTVYTTLIDVTKGQFETYLRDCPDPCIGW
# B3: Neutral ceramidase (Mus musculus), Q9JHE3 (protein)
# chain: MAKRTFSTLEAFLIFLLVIMTVITVALLTLLFVTSGTIENHKDSGNHWFSTTLGSTTTQPPPITQTPNFPSFRNFSGYYIGVGRADCTGQVSDINLMGYGKNGQNARGLLTRLFSRAFILADPDGSNRMAFVSVELCMISQRLRLEVLKRLESKYGSLYRRDNVILSAIHTHSGPAGFFQYTLYILASEGFSNRTFQYIVSGIMKSIDIAHTNLKPGKIFINKGNVANVQINRSPSSYLLNPQSERARYSSNTDKEMLVLKLVDLNGEDLGLISWFAIHPVSMNNSNHFVNSDNMGYAAYLFEQEKNKGYLPGQGPFVAGFASSNLGDVSPNILGPHCVNTGESCDNDKSTCPNGGPSMCMASGPGQDMFESTHIIGRIIYQKAKELYASASQEVTGPVLAAHQWVNMTDVSVQLNATHTVKTCKPALGYSFAAGTIDGVSGLNITQGTTEGDPFWDTLRDQLLGKPSEEIVECQKPKPILLHSGELTIPHPWQPDIVDVQIVTVGSLAIAAIPGELTTMSGRRFREAIKKEFALYGMKDMTVVIAGLSNVYTHYITTYEEYQAQRYEAASTIYGPHTLSAYIQLFRDLAKAIATDTVANMSSGPEPPFFKNLIASLIPNIADRAPIGKHFGDVLQPAKPEYRVGEVVEVIFVGANPKNSAENQTHQTFLTVEKYEDSVADWQIMYNDASWETRFYWHKGILGLSNATIYWHIPDTAYPGIYRIRYFGHNRKQELLKPAVILAFEGISSPFEVVTT
# Tests used:
# [1] = substrate: CCCCCCCCCCCCC/C=C/[C@@H](O)[C@H](CO)NC(=O)CCCCCCCCCCCNc1ccc([N+](=O)[O-])c2nonc12; experiment: (§1) Activity of human recombinant neutral ceramidase after 60 mins by Lineweaver-Burk plot analysis
# Method in brief: (§2)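 Human recombinant nCDase held at 20 ng/mL in 200 mM sodium acetate pH 7.0 with 200 mM NaCl and 0.1% Triton X-100. Substrate varied from 5 to 150 or 5 to 180 µM, DMSO <5%. Incubated 60 min at 37 °C, chloroform/methanol quench, TLC with fluorescence imaging. Kinetic constants from Lineweaver-Burk plots, mean ± SD of triplicate experiments.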
# [2] = substrate: CCCCCCCCCCCCC/C=C/[C@@H](O)[C@H](CO)NC(=O)CCCCCCCCCCCOc1ccc2c(=O)cc3oc4cc(N(CC)CC)ccc4nc-3c2c1; experiment: as §1; method in brief: as §2
# [3] = substrate: CCCCCCCCCCCCCCCC(=O)N[C@@H](CO)[C@H](O)/C=C/CCCCCCCCCNc1ccc([N+](=O)[O-])c2nonc12; experiment: as §1; method in brief: as §2
# [4] = substrate: CCCCCCCCCCCCCCCC(=O)N[C@@H](CO)[C@H](O)/C=C/CCCCCCCCCOc1ccc2c(=O)cc3oc4cc(N(CC)CC)ccc4nc-3c2c1; experiment: as §1; method in brief: as §2
# [5] = substrate: CCCCCCCCCCCCC/C=C/[C@@H](O)[C@H](CO)NC(=O)CCCCCCCCCCCNc1ccc([N+](=O)[O-])c2nonc12; experiment: (§3) Activity of human recombinant neutral ceramidase assessed per ng of protein after 60 mins by Lineweaver-Burk plot analysis; method in brief: as §2
# [6] = substrate: CCCCCCCCCCCCC/C=C/[C@@H](O)[C@H](CO)NC(=O)CCCCCCCCCCCOc1ccc2c(=O)cc3oc4cc(N(CC)CC)ccc4nc-3c2c1; experiment: as §3; method in brief: as §2
# [7] = substrate: CCCCCCCCCCCCCCCC(=O)N[C@@H](CO)[C@H](O)/C=C/CCCCCCCCCNc1ccc([N+](=O)[O-])c2nonc12; experiment: as §3; method in brief: as §2
# [8] = substrate: CCCCCCCCCCCCCCCC(=O)N[C@@H](CO)[C@H](O)/C=C/CCCCCCCCCOc1ccc2c(=O)cc3oc4cc(N(CC)CC)ccc4nc-3c2c1; experiment: as §3; method in brief: as §2
# [9] = substrate: CCCCCCCCCCCCC/C=C/[C@@H](O)[C@H](CO)NC(=O)CCCCCCCCCCCNc1ccc([N+](=O)[O-])c2nonc12; experiment: (§4) Activity of human recombinant acid ceramidase expressed in baculovirus infected Sf9 cells after 150 mins by Lineweaver-Burk plot analysis
# Method in brief: (§5)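 Recombinant human aCDase expressed in insect cells, at a fixed enzyme level, in 200 mM sodium acetate pH 4.5 with 200 mM NaCl and 0.1% Triton X-100. Substrate varied from 5 to 150 µM or 5 to 180 µM, added from DMSO stocks (DMSO <5% v/v), 37 °C for 150 min. Chloroform/methanol extraction, TLC, fluorescence imaging of cleaved and uncleaved spots. KM, Vmax and kcat taken from Lineweaver-Burk plots, mean ± SD of three independent experiments.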
# [10] = substrate: CCCCCCCCCCCCC/C=C/[C@@H](O)[C@H](CO)NC(=O)CCCCCCCCCCCOc1ccc2c(=O)cc3oc4cc(N(CC)CC)ccc4nc-3c2c1; experiment: as §4; method in brief: as §5
# [11] = substrate: CCCCCCCCCCCCCCCC(=O)N[C@@H](CO)[C@H](O)/C=C/CCCCCCCCCNc1ccc([N+](=O)[O-])c2nonc12; experiment: as §4; method in brief: as §5
# [12] = substrate: CCCCCCCCCCCCCCCC(=O)N[C@@H](CO)[C@H](O)/C=C/CCCCCCCCCOc1ccc2c(=O)cc3oc4cc(N(CC)CC)ccc4nc-3c2c1; experiment: as §4; method in brief: as §5
# [13] = substrate: CCCCCCCCCCCCC/C=C/[C@@H](O)[C@H](CO)NC(=O)CCCCCCCCCCCNc1ccc([N+](=O)[O-])c2nonc12; experiment: (§6) Activity of human recombinant acid ceramidase expressed in baculovirus infected Sf9 cells assessed per ug of protein after 150 mins by Lineweaver-Burk plot analysis; method in brief: as §5
# [14] = substrate: CCCCCCCCCCCCC/C=C/[C@@H](O)[C@H](CO)NC(=O)CCCCCCCCCCCOc1ccc2c(=O)cc3oc4cc(N(CC)CC)ccc4nc-3c2c1; experiment: as §6; method in brief: as §5
# [15] = substrate: CCCCCCCCCCCCCCCC(=O)N[C@@H](CO)[C@H](O)/C=C/CCCCCCCCCNc1ccc([N+](=O)[O-])c2nonc12; experiment: as §6; method in brief: as §5
# [16] = substrate: CCCCCCCCCCCCCCCC(=O)N[C@@H](CO)[C@H](O)/C=C/CCCCCCCCCOc1ccc2c(=O)cc3oc4cc(N(CC)CC)ccc4nc-3c2c1; experiment: as §6; method in brief: as §5
# [17] = substrate: CCCCCCCCCCCCC/C=C/[C@@H](O)[C@H](CO)NC(=O)CCCCCCCCCCCNc1ccc([N+](=O)[O-])c2nonc12; experiment: Activity of mouse neutral ceramidase after 30 mins by TLC-based fluorescence imaging
protein,measurement,setting,value
B1,Km,[1],190 µM
same,Vmax,[1],62.4 pmol/min
same,Km,[2],85.3 µM
same,Vmax,[2],10 pmol/min
same,Km,[3],193 µM
same,Vmax,[3],31.8 pmol/min
same,Km,[4],36.4 µM
same,Vmax,[4],5.3 pmol/min
same,specific activity,[5],3.1 pmol/min/ng
same,specific activity,[6],0.5 pmol/min/ng
same,specific activity,[7],1.6 pmol/min/ng
same,specific activity,[8],0.26 pmol/min/ng
B2,Km,[9],86.9 µM
same,Vmax,[9],4.4 pmol/min
same,Km,[10],110 µM
same,Vmax,[10],7.2 pmol/min
same,Km,[11],204 µM
same,Vmax,[11],12.2 pmol/min
same,Km,[12],81.8 µM
same,Vmax,[12],3.9 pmol/min
same,specific activity,[13],0.0882 pmol/min/µg
same,specific activity,[14],0.143 pmol/min/µg
same,specific activity,[15],0.244 pmol/min/µg
same,specific activity,[16],0.078 pmol/min/µg
B3,Km,[17],22.3 µM
same,Vmax,[17],4.7 pmol/min
